# Assay outcomes as filed in PubChem BioAssay.
# A selection: hits, their analogues and other compounds. The true share with any hit is near 2.1%.
# CCR6 antag: CCR6 (human) receptor antagonism | P51684 | CHO-K1 CCR6 PathHunter beta-arrestin, luminescence, CCL20-stimulated | inhibition, % at 20 µM | 340,000 compounds, 0.49% hits;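 active means compounds whose inhibition of the agonist-driven luminescence signal at 20 µM reaches about 50%, limit read from the data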;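 further: cells stimulated with CCL20 at 14 nM final; plate controls were DMSO with CCL20 for no effect and DMSO without agonist for full effect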
# APJ ag: activates the human apelin receptor APJ; activation, % at 20 µM; 330,000 compounds, 0.11% hits; P35414; CHO-K1 APJ PathHunter beta-arrestin, luminescence; 0% DMSO wells, 100% apelin;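 active means activation more than six SD over the plate average, tested at 20 µM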;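 further: 0% = DMSO alone and 100% = apelin-13 at 10 nM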
#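 system = engineered CHO-K1 APJ arrestin reporter cells | input = 1000 cells per well | timing = overnight seeding, 90 min compound at 25 °C, 1 h detection | measured by = enzyme-fragment complementation luminescence | read-out = beta-arrestin recruitment to APJ as agonist activity, luminescent signal | control set = negative DMSO alone, positive Apelin-13 at 10 nM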
# HTR2A ag: agonists of mouse serotonin 5-HT2A receptor (HTR2A); CHO-K1 mHTR2A beta-arrestin complementation, luminescence; percent of 30 µM serotonin response; 360,000 compounds, 0.66% hits; AID 624169; activation, % at 7.6 µM;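 active means activation above a run cutoff, the mean activation of all tested compounds plus 3 SD, cut at about 14% in these data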;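 further: 0% = plate median of compound wells and 100% = 30 µM serotonin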
# Target sequence (P35363 whole entry, looked up): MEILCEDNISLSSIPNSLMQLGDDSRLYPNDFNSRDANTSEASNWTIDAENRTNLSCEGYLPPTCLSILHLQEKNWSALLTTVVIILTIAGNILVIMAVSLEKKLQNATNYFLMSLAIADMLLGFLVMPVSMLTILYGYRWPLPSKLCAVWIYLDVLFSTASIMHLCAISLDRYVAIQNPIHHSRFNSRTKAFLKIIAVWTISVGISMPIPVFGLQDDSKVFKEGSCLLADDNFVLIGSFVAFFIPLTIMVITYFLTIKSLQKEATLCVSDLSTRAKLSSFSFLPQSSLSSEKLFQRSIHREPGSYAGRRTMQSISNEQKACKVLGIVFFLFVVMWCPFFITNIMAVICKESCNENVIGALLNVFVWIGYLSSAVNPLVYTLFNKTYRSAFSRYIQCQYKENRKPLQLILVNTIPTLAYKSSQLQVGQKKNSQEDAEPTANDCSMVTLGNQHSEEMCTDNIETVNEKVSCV
# CXCR6 block: blocks human CXCR6 beta-arrestin recruitment | CHO-K1 PathHunter CXCR6 beta-arrestin, luminescence | inhibition, % at 20 µM | 360,000 compounds, 0.36% hits; in the data active means inhibition above about 34%, passing the limit was not always enough;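 further: antagonist mode with CXCL16 agonist at 10 nM final; 0% = 10 nM CXCL16 with DMSO and 100% = unstimulated wells without agonist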
# APJ antag: APJ receptor antagonism; CHO-K1 APJ beta-arrestin complementation, luminescence; inhibition, % at 20 µM; 330,000 compounds, 0.32% hits;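 active means inhibition above about 40% at 20 µM, limit read from the data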;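 further: cells challenged with 10 nM apelin-13 agonist together with compound; plate controls were apelin-13 plus DMSO wells for no effect and DMSO wells lacking apelin-13 for full effect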
# EBI2 antag: blocks human EBI2 receptor beta-arrestin signaling. P32249. EBI2 beta-arrestin recruitment, luminescence, 7a,25-OHC stimulated. inhibition, % at 5 µM. 360,000 compounds, 0.81% hits; in the data active means inhibition above about 38%;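 further: enzyme fragment complementation signal reports receptor beta-arrestin coupling in cells; 0% = agonist plus DMSO wells and 100% = wells without agonist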
# OPRM1 ag: counter-screen for mouse HTR2A agonists: human mu opioid receptor agonists; shares compounds with HTR2A ag; activation, % at 9.3 µM; U2OS OPRM1 beta-arrestin PathHunter, luminescence; DMSO 0%, DAMGO 9.3 µM 100%; 2,300 compounds, 5.3% hits;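 active means mean activation above the mean of DMSO-only wells plus 3 SD, cut at about 0.5% in these data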
# HTR2A ag conf: mouse HTR2A agonism confirmed. shares compounds with HTR2A ag. CHO-K1 PathHunter beta-arrestin recruitment, luminescence; DMSO 0%, 30 µM serotonin 100%. activation, % at 7.6 µM. 2,300 compounds, 19% hits. AID 624381;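 active means mean activation across triplicates above the hit threshold derived in the original primary screen, cut at about 15% in these data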
# The depositor's hits bear a star; x = no result given.
SMILES,CCR6 antag,APJ ag,HTR2A ag,CXCR6 block,APJ antag,EBI2 antag,OPRM1 ag,HTR2A ag conf
CCOc1nc(-c2ccccc2)ncc1Oc1ccccc1,17,-7,-5,-7,5,-15,x,x
CCn1c(SCC(=O)c2cccs2)nnc1-c1ccco1,2,-3,16*,-16,13,-2,-1,4
O=C(CC1C(=O)NCCN1Cc1ccccc1C(F)(F)F)NCCn1cccn1 (configuration not stated),8,4,16*,-1,-1,-1,0,0
COc1ccc([N+](=O)[O-])cc1NC(=O)C(C)N(C)Cc1ccc(Br)cc1 (configuration not stated),17,-3,-1,12,9,37,x,x
Nc1nc(N2CCN(Cc3ccccc3)CC2)n[nH]1,-5,-5,39*,3,-11,-3,0,110*
Cc1ccc(S(=O)(=O)N2CCC(C(=O)N3CCC3)CC2)cc1,10,1,17*,5,7,-6,-1,2
O=C(CN1CCN(c2ccccn2)CC1)Nc1cccc(S(=O)(=O)N2CCCC2)c1,10,-1,19*,8,4,0,0,69*
CC1CCCN(S(=O)(=O)c2ccc(NC(=O)C3CC(=O)N(C(C)(C)C)C3)cc2)C1 (configuration not stated),3,4,1,9,6,0,x,x
COC(=O)C1CCN(CC(=O)Nc2ccc3c(c2)OCCO3)CC1,13,-1,32*,-2,16,1,-1,42*
Cc1nn(-c2ccccc2)c(N)c1-c1ccccc1,5,-1,-1,-1,8,-1,x,x
COc1cccc(NC(=S)NC2CC3CCCC(C2)N3C2CCCC2)c1 (configuration not stated),8,-1,-1,-8,-16,-8,x,x
CCOC(=O)CCC(=O)N1CCOCCOCCN(C(=O)CCC(=O)OCC)CCOCC1,9,6,7,-10,2,-2,x,x
Cc1cccc(CCNS(=O)(=O)c2cc3c(cc2C)NC(=O)CO3)c1,14,-2,21*,-10,10,0,-1,-4
COc1ccccc1OCC(O)Cn1nc(C)cc1C (configuration not stated),5,0,3,-6,13,-5,x,x
Cc1ccc(-c2csc(NC(=O)C3=NN(c4ccccc4)C(=O)CC3)n2)cc1,-1,5,18*,-8,4,-8,0,-1
COc1ccc(CNC(=O)CN(C(=O)CCC(=O)Nc2ccccn2)c2ccc(C)cc2)cc1,-3,-5,30*,1,15,10,-1,-5
C[C@@H]1CN([C@@H](C)CO)S(=O)(=O)c2ccc(Br)cc2O[C@@H]1CN(C)S(=O)(=O)c1cn(C)cn1,x,x,17*,2,x,-8,0,-1
O=C(O)c1ccc(NC(=O)c2cccc(S(=O)(=O)Nc3ccc(C(=O)O)cc3)c2)cc1,3,0,16*,-7,0,-8,-1,-2
Cc1ccc(Nc2ccc3nonc3c2[N+](=O)[O-])cc1,-5,-1,7,-6,2,-7,x,x
Cn1c(NCc2ccccc2Cl)nc2ccccc21,-8,-1,20*,5,9,3,-1,2
Cn1c(CSCc2ccc(Cl)c(Cl)c2)nnc1SCC(=O)Nc1nccs1,4,8,2,5,0,6,x,x
O=C1NNC(c2ccccc2)=N/C1=C\c1ccco1,15,4,-1,10,20,-19,x,x
